High-throughput results as filed in PubChem.
STAT3 act-1 – STAT3 signaling activation | U3A cells, IL-6 STAT3-luciferase reporter, luminescence; 100% = signal with IL-6 EC80 alone | activation (% of control), % at 5.6 µM | actives 0.91% (n = 190,000) | AID 871;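 active means activation above the screen-wide mean of compound activation plus 3 SD, cut at about 130% in these data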;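 further: 0% = background luminescence of wells with medium and substrate only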
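System – human U3A cells carrying STAT3-luciferase construct · Probe or stimulus – Interleukin-6, 33 ng/mL · Schedule – compound 1 h, then IL-6 6 h at 37 °C · Signal – luminescence from STAT3-driven luciferase reporter · Evaluation – percent of IL-6-only median luminescence · Benchmarks – IL-6-only high control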
zVAD death inh – L929 zVAD cell death inhibition | L929 zVAD necroptosis rescue, ATP luminescence, 24 h; with zVAD 60 µM | actives 0.38% (n = 220,000) | AID 1377 | viability rescue, % at 10 µM;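 active means activation, scaled between plate controls, above about 75%, limit read from the data; inactive means activation under that limit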;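 further: 0% = zVAD with DMSO and 100% = DMSO alone without zVAD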
STAT3 blocker – STAT3 signaling inhibition; actives 0.89% (n = 190,000); U3A cells, IL-6 STAT3-luciferase reporter, luminescence; host cell line lacks STAT1; inhibition, % at 5.5 µM;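 active means inhibition above the mean inhibition across all screened compounds plus 3 SD, cut at about 44% in these data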;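 further: 0% = DMSO only wells and 100% = 100 µM nifuroxazide control wells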
TNF necrop inh – TNF-alpha cell death inhibition in Jurkat FADD-/- cells | Jurkat FADD-/- TNF necroptosis rescue, ATP luminescence, 24 h; 0 = TNF only, 100 = no-TNF cells | activation (protection from cell death), % at 10 µM | actives 0.068% (n = 220,000);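 active means activation, meaning protection from cell death, of at least 50% relative to plate controls; inactive means activation below 50%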;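 further: necroptosis triggered by 40 ng/mL TNF-alpha added together with compound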
STAT1 blocker – STAT1 signaling inhibition | NIH 3T3 STAT1-luciferase reporter, IFN-gamma, luminescence | inhibition, % at 5.5 µM | actives 0.35% (n = 200,000) | AID 920;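 active means inhibition above a set limit, the mean inhibition across all tested compounds plus 3 SD, cut at about 34% in these data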;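 further: 0% = IFN-gamma with DMSO and 100% = IFN-gamma with 300 µM nifuroxazide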
STAT3 act-2 – STAT3 activation, confirmation assay; shares compounds with STAT3 act-1; U3A STAT3-luciferase reporter, IL-6 potentiation, luminescence; U3A cells lack STAT1; 100 means same as IL-6 alone; potentiation (% of control), % at 5.7 µM; actives 64% (n = 1,200);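 active means percent activation of the STAT3 luciferase reporter above a set limit taken from the earlier primary screen, cut at about 130% in these data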;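 further: 0% = background signal of medium plus substrate and 100% = median of IL-6 with DMSO wells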
NFkB act 2 – counter-screen for STAT3 activators: NF-kappaB activation | activation (% of control), % at 5.7 µM | AID 1309 | actives 11% (n = 1,200) | shares compounds with STAT3 act-1 | human cells, NF-kappaB reporter activation; in the data active means activation above about 120%;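 further: reporter induced by TNF-alpha stimulation; 100% = median of stimulated DMSO wells and 0% = no signal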
STAT1 act – activates STAT1, counter-screen to STAT3 activators | NIH 3T3 STAT1-luciferase reporter, IFN-gamma, luminescence | actives 13% (n = 1,200) | activation (% of control), % at 5.7 µM | AID 1318 | shares compounds with STAT3 act-1;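 active means activation above the solvent-only control well mean plus 3 SD, set per screening run, cut at about 120% in these data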;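 further: 100% = IFN-gamma with DMSO median signal so 100% means no change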
The depositor's hits bear a star; · = no result given. Only some compounds are listed: those with a hit (about 2.1% of all), similar ones and a draw of the others.

SMILES	STAT3 act-1	zVAD death inh	STAT3 blocker	TNF necrop inh	STAT1 blocker	STAT3 act-2	NFkB act 2	STAT1 act
O=C(CCc1ccc(S(=O)(=O)N2CCOCC2)cc1)OCc1nc2ccccc2s1	141.8*	-0.2	-43.7	-0.7	-21.9	146.6*	121.9*	135.7*
Cn1c(Sc2ccccc2Cl)c(C=O)c2ccccc21	92.8	-0.1	19.4	-4.9	0.3	·	·	·
O=C(Cc1cscn1)c1ccc(O)cc1O	146.4*	0.2	-49.1	-0.4	-3.3	99.7	100.1	103.5
COc1cc(/C=N/NC(N)=S)ccc1OCC(=O)Nc1ccc(C)cc1	153.7*	0.1	-53.8	-1.7	-5.1	117.9	99.2	110.6
COc1ccc(-n2c(N)c(-c3nc4ccccc4n3C)sc2=S)cc1	147.9*	0.0	-55.2	-0.8	0.6	172.6*	106.0	109.9
COc1cccc(-c2cc(C(=O)Nc3nc4ccccc4s3)c3ccccc3n2)c1	110.5	-0.1	-1.9	-4.6	7.9	·	·	·
Cc1ccc(NC2=C/C(=N/S(=O)(=O)c3cccs3)c3ccccc3C2=O)cc1C	105.9	1.7	2.2	-8.2	1.7	·	·	·
COc1ccc(C(=O)n2nc(C)cc2Nc2ccccc2)cc1	167.4*	1.4	-70.5	3.5	-24.1	152.7*	119.0	136.4*
O=C(CN1CCNCC1)Nc1ccc(Oc2ccccc2)cc1	141.5*	-0.1	-51.3	0.0	4.4	139.0*	110.7	105.7
Cc1cc(C)c(C)c(N=Nc2nc3ccccc3n2C)c1C	83.4	-0.1	21.2	-3.9	-8.2	·	·	·
O=C(/C(=C(\[O-])c1ccccc1)[n+]1ccc2ccccc2c1)c1ccccc1	137.5*	0.6	-44.2	-0.1	-3.8	150.8*	112.0	109.0
CC1=C(C#N)C(Nc2cccc(C)n2)(C(F)(F)F)C(=O)N1 (centres undefined)	102.2	1.4	1.8	0.7	9.8	·	·	·
Fc1ccc(-c2cc(C(F)(F)F)nc(NCC3CCCO3)n2)cc1 (centres undefined)	90.7	0.0	15.3	1.9	6.7	·	·	·
O=C(COC(=O)/C=C/c1cccc(F)c1)Nc1ncccn1	·	0.4	·	0.6	·	·	·	·
CCC(=O)Nc1ccc(-c2csc(C)n2)cc1	97.0	1.5	1.3	-0.4	-14.1	·	·	·
Cc1ccncc1C(N)=O	·	0.0	·	1.5	·	·	·	·
O=C(COc1ccccc1Cl)Nc1cc(Cl)ccc1O	166.0*	1.8	-73.8	-0.9	2.3	161.2*	100.4	93.5
COc1ccc(/C=C/C(=O)c2cc(F)ccc2OC(=O)c2ccccc2C)cc1OC	143.5*	-1.3	-48.4	-9.6	0.5	102.5	155.7*	102.2
COC1(OC)C(=N/O)/C(=N\O)CCC1O (centres undefined)	97.9	-0.2	6.4	-1.8	-4.5	·	·	·
CC12CN3CC(C)(CN(C1)C3c1c[nH]c3ccccc13)C2=O (centres undefined)	96.7	3.1	8.2	0.2	-4.0	·	·	·
CC(C)Oc1ccc(CCN=C(N)N=C(N)N)cc1Cl	99.0	1.4	3.3	-1.3	-1.6	·	·	·
Cc1ccc(Sc2cnn(-c3ccccc3)c(=O)c2Cl)cc1	141.5*	-0.4	-37.5	-11.2	2.3	133.3*	104.5	98.2
CCOC(=O)N1CCN(C(=O)CSCC(=O)Nc2nc(-c3ccc(OC)cc3)cs2)CC1	87.7	-0.2	17.5	-4.2	3.7	·	·	·
N#C/C(=C\c1ccco1)Sc1nc2ccccc2s1	137.6*	-0.3	-44.6	-4.3	-4.2	122.2	106.7	102.5
